Publication PMC8322834 (Biochemistry, 2020)
≈ marks a conversion by molar mass, not a printed value. Entries after “also recorded” stand apart in the source; their conditions may differ. Values belong to the molecule of their own block, whether it stands above or below them. Non-standard residues stand in square brackets, D forms with d. Residues, ends and D or L forms follow the SMILES beside them. *: point of attachment. X1 = N=c1ccc2c(-c3ccc(C(=O)NCCCCCN4C(=O)CC(*)C4=O)cc3C(=O)O)c3ccc(N)c(S(=O)(=O)O)c3oc-2c1S(=O)(=O)O

Legend:
[1] = tested on: wild-type E. coli (ATCC 25922) cells; assay type: cell-based; conditions: ATCC 25922, 18 h
DnaK (ADP-state) = DnaK (ADP-state) (Escherichia coli, UniProt P0A6Y8); test: native gel electrophoresis; assay type: binding, E. coli
How it was run: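 DnaK (5 μM) was incubated with test peptide (0–50 μM, independent samples) for 1 hr at 21.5 ± 0.5 °C. Native gels used 32 mM Tris-acetate pH 7.5 running buffer at 200 V for 5 hrs, water-cooled. DnaK band intensity profiles were fit to a sum of two Gaussians to build binding isotherms. KD1 is the mean of n = 3 independent experiments ± standard error.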

DnaK/DnaJ/GrpE (K/J/E) = conditions: simple buffer conditions, 400 μM KLR-70, 30 °C, 1 hr
ADP-DnaK [2] = target: T1, ADP-DnaK (Escherichia coli, UniProt P0A6Y8); test: steady-state fluorescence anisotropy, competitive binding to ADP-DnaK; set-up: species or system E. coli
GroEL/ES = conditions: c.f. mix, purified GroEL (0.5 μM) / GroES (1.0 μM), 30 °C, 1 hr, Figure S5
[3] = tested on: nascent apoMb biosynthesis (cell-free transcription-translation); test: cell-free expression of apoMb; assay type: biochemical, E. coli; conditions: 37 °C, 20 min
[4] = far-UV circular dichroism; assay type: physicochemical; conditions: 1.3 mM HEPES (pH 7.0), room temperature
How it was run: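 Test peptide at 20 μM in 1.3 mM HEPES pH 7.0, room temperature. Far-UV spectra recorded from 190 to 260 nm in 1 nm steps at 20 s/step. Each spectrum is the average of n = 2 independent experiments. Secondary structure was deconvoluted with CONTINLL.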

ADP-DnaK [5] = target: T1, ADP-DnaK; test: steady-state fluorescence anisotropy, direct binding to ADP-DnaK; set-up: species or system E. coli; conditions: Q taken to be 1.0, Figure S3

T1 sequence (P0A6Y8 whole entry): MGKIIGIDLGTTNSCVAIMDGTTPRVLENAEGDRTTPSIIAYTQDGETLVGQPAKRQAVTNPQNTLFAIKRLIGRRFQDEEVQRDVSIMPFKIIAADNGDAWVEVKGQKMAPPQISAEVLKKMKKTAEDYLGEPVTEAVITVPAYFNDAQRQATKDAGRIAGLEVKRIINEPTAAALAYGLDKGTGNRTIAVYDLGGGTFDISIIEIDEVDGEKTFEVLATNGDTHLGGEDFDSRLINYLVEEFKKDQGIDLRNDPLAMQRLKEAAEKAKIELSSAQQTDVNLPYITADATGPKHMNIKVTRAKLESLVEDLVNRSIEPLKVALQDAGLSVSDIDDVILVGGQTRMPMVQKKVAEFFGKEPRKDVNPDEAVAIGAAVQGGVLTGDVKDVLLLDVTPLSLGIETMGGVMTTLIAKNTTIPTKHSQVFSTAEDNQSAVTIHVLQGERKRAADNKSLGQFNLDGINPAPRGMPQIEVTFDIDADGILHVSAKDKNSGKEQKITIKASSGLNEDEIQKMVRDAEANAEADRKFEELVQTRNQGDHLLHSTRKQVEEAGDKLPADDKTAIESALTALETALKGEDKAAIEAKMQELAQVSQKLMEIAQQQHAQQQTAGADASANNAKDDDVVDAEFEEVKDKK
DnaK (ADP-state), sequence (P0A6Y8 whole entry): as above

MIC [1]: 5 mg/L (≈ 2.09 µM)
SMILES: CC[C@H](C)[C@H](NC(=O)[C@@H](CCCNC(=N)N)NC(=O)[C@H](CCCNC(=N)N)NC(=O)[C@@H]1CCCN1C(=O)[C@@H]1CCCN1C(=O)[C@H](CCCNC(=N)N)NC(=O)[C@@H]1CCCN1C(=O)[C@H](CCCNC(=N)N)NC(=O)[C@@H]1CCCN1C(=O)[C@H](CC(C)C)NC(=O)[C@H](Cc1ccc(O)cc1)NC(=O)[C@@H]1CCCN1C(=O)[C@@H]1CCCN1C(=O)[C@H](CCCCN)NC(=O)[C@H](CC(=O)O)NC(=O)[C@@H](N)C(C)C)C(=O)N[C@@H](Cc1ccc(O)cc1)C(=O)N[C@@H](CC(N)=O)C(=O)N[C@H](CCCNC(=N)N)C(N)=O [Onc112, reference compound] (H-VDKPPYLPRPRPPR[dR]IYN[dR]-NH2)

SMILES: CC(C)C[C@H](NC(=O)[C@H](CCCCN)NC(=O)[C@H](CCCCN)NC(=O)CNC(=O)[C@H](CCCNC(=N)N)NC(=O)[C@@H](N)CCCNC(=N)N)C(=O)N[C@@H](CC(C)C)C(=O)N[C@@H](CC(C)C)C(=O)N[C@@H](CC(C)C)C(=O)N[C@@H](CC(C)C)C(=O)N[C@@H](CCCCN)C(=O)N[C@@H](CCCCN)C(=O)N[C@@H](CCCCN)C(=O)NCC(=O)O [KLR-70] (H-RRGKKLLLLLKKKG-OH)
Kd (DnaK (ADP-state)): 0.158 ± 0.073 µM
inhibition of K/J/E-mediated luciferase refolding (DnaK/DnaJ/GrpE (K/J/E)): fully inhibits K/J/E-mediated luciferase refolding
MIC [1]: 41 to 83 mg/L
Kd (ADP-DnaK [2]): 0.89 ± 0.39 µM
effect on GroEL/ES-mediated luciferase refolding (GroEL/ES): only weakly reduces the GroEL/ES-mediated refolding of luciferase
effect on nascent apoMb expression ([3]; 150 μM peptide, Δtig S30 extract, pH 7.0, n = 3): does not have any influence on apoMb production
effect on nascent apoMb synthesis ([3]; 60 – 150 μM KLR-70, Δtig S30 extract, pH 7.0, n = 3): nascent protein synthesis is not disrupted
effect on nascent apoMb synthesis ([3]; 200 – 400 μM KLR-70, Δtig S30 extract, pH 7.0, n = 3): Partial inhibition of protein expression
highest KLR-70 concentration not disrupting cell-free protein expression ([3]; Δtig E. coli cell-free system): up to 150 μM
secondary structure in solution [4]: mostly unordered; also recorded: predominantly unstructured in solution

SMILES: CC(C)C[C@H](NC(=O)[C@H](CCCCN)NC(=O)[C@H](CCCCN)NC(=O)CNC(=O)[C@H](CCCNC(=N)N)NC(=O)[C@@H](N)CCCNC(=N)N)C(=O)N[C@@H](CC(C)C)C(=O)N[C@@H](CC(C)C)C(=O)N[C@@H](CC(C)C)C(=O)N[C@@H](CC(C)C)C(=O)N[C@@H](CCCCN)C(=O)N[C@@H](CCCCN)C(=O)N[C@@H](CCCCN)C(=O)NCC(=O)N[C@@H](CSC1CC(=O)N(CCCCCNC(=O)c2ccc(-c3c4ccc(=N)c(S(=O)(=O)O)c-4oc4c(S(=O)(=O)O)c(N)ccc34)c(C(=O)O)c2)C1=O)C(=O)O (stereo partly drawn) [KLR-70-C-AF488] (H-RRGKKLLLLLKKKGC(X1)-OH; N-terminus and C-terminus assumed)
change in total fluorescence intensity in presence of ADP-DnaK (ADP-DnaK [5]): no statistically significant changes in total fluorescence intensity
